Key:
[1] = biological target: recombinant BbCDPK1 (rBbCDPK1) (Besnoitia besnoiti, UniProt A0A290U7L2); assay: BbCDPK1 enzymatic activity inhibition, Kinase-Glo luciferase assay; type: biochemical
[2] = system: Marc-145 cells; assay: Mammalian cell toxicity, XTT cell viability assay; type: cell-based; details: uninfected Marc-145 cells, 5 μM, 72 h
In short: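 Exponential-phase Marc-145 cells were seeded at 2 × 10^5 cells/mL together with test compound dissolved in DMSO, in quadruplicate, and grown 72 h at 37 °C in humidified 5% CO2. XTT reagent was then added for 4 h, and […]. Percent growth inhibition was calculated relative to the DMSO vehicle.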

[3] = system: B. besnoiti tachyzoites (Bb-Spain1) in Marc-145 cells; assay: Short term dose-response assays, EC50 and EC99 determination by qPCR; type: cell-based, Besnoitia besnoiti
[4] = system: B. besnoiti tachyzoites (Bb-Spain1) in HFF cells; assay: Transmission electron microscopy of B. besnoiti-infected HFF treated with BKIs; type: cell-based, Besnoitia besnoiti; details: 5 μM, HFF cells, 4, 6 and 8 days; listed as BKI-1294
[5] = cattle; ref Huang et al., 2015; Schaefer et al., 2016; Hulverson et al., 2017; cited from earlier work

CCOc1ccc2cc(-c3nn(CC4CCN(C)CC4)c4ncnc(N)c34)ccc2c1 [Compound 1294]
IC50 values against BbCDPK1 (in words) [1]: lower nanomolar range | Percentage of cytotoxicity compared to DMSO-treated negative control [2]: 5.2% | EC99 (B. besnoiti) ([3]; BKI added at 0 hpi, 3-day proliferation assay, qPCR, Marc-145 cells): 2.38 µM | EC50 ([3]; Besnoitia besnoiti, MARC145, 72 h, read-out: EC50 (B. besnoiti)): 45 nM | Effect on ultrastructure of tachyzoites (TEM) [4]: formed multinucleated complexes | Plasma levels achieved [5]: up to 5 μM
